Assay results reported in ChEMBL document CHEMBL4811271, “Computer-aided design of 1,4-naphthoquinone-based inhibitors targeting cruzain and rhodesain cysteine proteases” (Bioorg Med Chem, 2021).
The source made the active and inactive calls. The calls are words filed in the database; no cut-off is given here.

What was measured:
[1] = target: Cruzipain (Trypanosoma cruzi) (UniProt P25779); test: Inhibition of recombinant Trypanosoma cruzi cruzain at 100 uM using Z-FR-AMC as substrate preincubated for 10 mins followed by substrate addition measured for 5 mins by fluorimetric analysis relative to control
Chain of Cruzipain (Trypanosoma cruzi) (P25779 123-467 limits assumed): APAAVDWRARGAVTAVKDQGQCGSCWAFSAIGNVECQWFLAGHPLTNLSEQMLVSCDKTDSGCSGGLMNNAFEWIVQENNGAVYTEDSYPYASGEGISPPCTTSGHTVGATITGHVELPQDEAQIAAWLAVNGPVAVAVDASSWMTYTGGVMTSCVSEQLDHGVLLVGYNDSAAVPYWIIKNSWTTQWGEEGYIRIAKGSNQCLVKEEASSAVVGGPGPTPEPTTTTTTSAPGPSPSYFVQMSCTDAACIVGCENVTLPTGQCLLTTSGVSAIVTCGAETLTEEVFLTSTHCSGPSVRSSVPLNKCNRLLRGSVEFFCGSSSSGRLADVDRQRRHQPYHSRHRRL
Method in brief: (§1)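 Recombinant enzyme (cruzain expressed in-house; rhodesain donated) at 0.5 nM in 0.1 M sodium acetate pH 5.5 with 1 mM DTT and 0.01% Triton X-100. Compound pre-incubated with enzyme 10 min, then 2.5 µM Z-FR-AMC added. Fluorescence followed 5 min. Activity taken from initial rates against DMSO control, E64 as positive control. Screen at 100 µM. IC50 from ≥8 concentrations by nonlinear regression. Two independent experiments in triplicate.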

[2] = target: Rhodesain (Trypanosoma brucei rhodesiense) (UniProt Q95PM0); test: Inhibition of recombinant Trypanosoma brucei rhodesain at 100 uM using Z-FR-AMC as substrate preincubated for 10 mins followed by substrate addition measured for 5 mins by fluorimetric analysis relative to control; method in brief: as §1
Chain of Rhodesain (Trypanosoma brucei rhodesiense) (Q95PM0 1-450): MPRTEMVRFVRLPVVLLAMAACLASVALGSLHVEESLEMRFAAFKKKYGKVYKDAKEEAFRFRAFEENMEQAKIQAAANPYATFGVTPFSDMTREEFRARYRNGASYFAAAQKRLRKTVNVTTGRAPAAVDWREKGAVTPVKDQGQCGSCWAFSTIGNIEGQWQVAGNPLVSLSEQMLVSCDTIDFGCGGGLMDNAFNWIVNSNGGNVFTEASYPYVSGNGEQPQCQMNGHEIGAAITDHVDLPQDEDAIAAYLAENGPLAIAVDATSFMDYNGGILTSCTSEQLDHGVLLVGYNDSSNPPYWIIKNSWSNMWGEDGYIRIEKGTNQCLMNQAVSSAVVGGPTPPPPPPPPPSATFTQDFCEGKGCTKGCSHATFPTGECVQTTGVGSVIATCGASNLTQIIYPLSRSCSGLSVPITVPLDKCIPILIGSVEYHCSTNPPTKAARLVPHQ

[3] = system: Trypanosoma cruzi; test: Antitrypanosomal activity against Trypanosoma cruzi Dm28c assessed as live parasite count measured after 72 hrs by optical microscopy; type: functional; details: read-out: LD50 (the source's name)
[4] = system: Vero; test: Cytotoxicity against African green monkey Vero cells measured after 24 hrs; type: functional; details: Chlorocebus sabaeus
[5] = target: Rhodesain (Trypanosoma brucei rhodesiense) (UniProt Q95PM0); test: Inhibition of recombinant Trypanosoma brucei rhodesain at 100 uM using Z-FR-AMC as substrate by fluorimetric analysis relative to control; method in brief: as §1
[6] = target: T1, Rhodesain (Trypanosoma brucei rhodesiense, UniProt Q95PM0); test: Inhibition of recombinant Trypanosoma brucei rhodesain using Z-FR-AMC as substrate preincubated for 10 mins followed by substrate addition measured for 5 mins by fluorimetric analysis relative to control
T1 sequence (Q95PM0 whole entry): as the sequence (Q95PM0 1-450) above
Method in brief: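 Recombinant rhodesain (0.5 nM) in 0.1 M sodium acetate pH 5.5 with 1 mM DTT and 0.01% Triton X-100, pre-incubated with compound for 10 min before adding 2.5 µM Z-FR-AMC. Fluorescence monitored 5 min. Initial rates compared with DMSO control. Screen at 100 µM; IC50 determined for compounds above 70% inhibition, from at least 8 concentrations, two independent experiments in triplicate.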

[7] = target: Rhodesain (Trypanosoma brucei rhodesiense) (UniProt Q95PM0); test: Inhibition of recombinant Trypanosoma brucei rhodesain at 100 uM using Z-FR-AMC as substrate by fluorimetric analysis; details: TDE = time-dependent effect; method in brief: as §1
[8] = target: T1, Rhodesain; test: Inhibition of recombinant Trypanosoma brucei rhodesain using Z-FR-AMC as substrate by fluorimetric analysis relative to control
Method in brief: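 Rhodesain (recombinant, gift) 0.5 nM in 0.1 M sodium acetate pH 5.5 with 1 mM DTT and 0.01% Triton X-100. Z-FR-AMC substrate 2.5 µM, read by fluorescence over 5 min. Activity from initial rates versus DMSO control, with E64 as positive control. Two independent experiments in triplicate. IC50 from at least 8 concentrations by nonlinear regression.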

[9] = target: Rhodesain (Trypanosoma brucei rhodesiense) (UniProt Q95PM0); test: Reversible inhibition of recombinant Trypanosoma brucei rhodesain using Z-FR-AMC as substrate measured for 30 mins by fluorimetric analysis
Method in brief: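 Rhodesain at 100-fold final assay concentration incubated 30 min with compound at 10-fold its IC50. The mixture was then diluted 100-fold into buffer with 2.5 µM Z-FR-AMC, giving standard enzyme level and 0.1× IC50. AMC release was monitored continuously for 30 min and compared with vehicle control. E-64 served as irreversible reference.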

[10] = target: T1, Rhodesain; test: Binding affinity to Trypanosoma brucei rhodesain; method in brief: as §1
[11] = target: Cruzipain (Trypanosoma cruzi, UniProt P25779); test: Inhibition of recombinant Trypanosoma cruzi cruzain using Z-FR-AMC as substrate preincubated for 10 mins followed by substrate addition measured for 5 mins by fluorimetric analysis relative to control; method in brief: as §1
Chain of Cruzipain (P25779 whole entry): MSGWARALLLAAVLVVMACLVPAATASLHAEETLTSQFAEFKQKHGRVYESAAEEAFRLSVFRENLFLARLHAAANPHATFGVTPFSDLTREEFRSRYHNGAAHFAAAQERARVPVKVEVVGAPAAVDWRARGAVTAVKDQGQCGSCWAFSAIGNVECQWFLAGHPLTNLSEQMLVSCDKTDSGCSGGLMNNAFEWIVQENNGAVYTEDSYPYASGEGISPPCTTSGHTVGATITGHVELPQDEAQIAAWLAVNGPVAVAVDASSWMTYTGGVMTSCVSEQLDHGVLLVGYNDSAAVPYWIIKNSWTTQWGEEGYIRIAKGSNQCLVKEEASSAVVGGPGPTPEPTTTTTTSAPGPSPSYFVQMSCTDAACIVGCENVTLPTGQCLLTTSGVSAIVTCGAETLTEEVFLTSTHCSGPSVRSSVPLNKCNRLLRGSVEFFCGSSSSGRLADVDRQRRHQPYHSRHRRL

[12] = target: Rhodesain (Trypanosoma brucei rhodesiense) (UniProt Q95PM0); test: Inhibition of recombinant Trypanosoma brucei rhodesain at 0.1 uM using Z-FR-AMC as substrate by fluorimetric analysis relative to control
[13] = target: Rhodesain (Trypanosoma brucei rhodesiense) (UniProt Q95PM0); test: Inhibition of recombinant Trypanosoma brucei rhodesain at 0.1 uM using Z-FR-AMC as substrate preincubated for 10 mins followed by substrate addition by fluorimetric analysis relative to control

SMILES	inhibition [1]	inhibition [2]	inhibition [5]	IC50 [6]	IC50 [8]	inhibition [9]	other results
O=C1C=C(Br)C(=O)c2ccccc21	51%	50%					
O=C1C(Cl)=C(Cl)C(=O)c2ccccc21	49%	56%					
CC1(C)CCC2=C(O1)C1(CO1)c1ccccc1C2=O (stereo not given)							LC50 [3]: < 3.1 µM; CC50 [4]: > 50 µM
CC(C)=CCC1=C(O)C(=O)c2ccccc2C1=O [LAPACHOL]	35%	70%	18%	58 µM	> 100 µM	Active	inhibition [7]: Tde
CC(C)C[C@H](NC(=O)[C@H](Cc1ccccc1)NC1=C(C#N)C(=O)c2ccccc2C1=O)C(=O)O							Ki [10]: 0.5 nM
O=C1C=C(Nc2ccc(S(=O)(=O)Nc3ccccn3)cc2)C(=O)c2ccccc21	95%	93%	48%	1.8 µM	30 µM	Active	inhibition [7]: Tde; IC50 [11]: 6.3 µM
CC(C)C[C@H](NC(=O)[C@H]1O[C@@H]1C(=O)O)C(=O)NCCCCN=C(N)N [E-64]				0.0031 µM		Active	inhibition [12]: 7%; inhibition [13]: 95%; IC50 [11]: 0.02 µM
O=C1C=C(O)c2ccccc2/C1=N/NC(=O)c1ccncc1	66%	52%					
Cc1cc(NS(=O)(=O)c2ccc(NC3=CC(=O)c4ccccc4C3=O)cc2)no1	6%	1%					
CC(C)=CCC1=C(O)c2ccccc2/C(=N/NC(=O)c2ccncc2)C1=O	76%	87%	73%	20 µM	29 µM	Active	IC50 [11]: 33 µM
CC(C)=CCC1=C(O)c2ccccc2/C(=N/NC(N)=S)C1=O	83%	82%	79%	28 µM	66 µM	Active	IC50 [11]: 34 µM
O=C1C=C(O)C(=O)c2ccccc21 [LAWSONE]	58%	77%	27%	33 µM	> 100 µM	Active	inhibition [7]: Tde
O=C(NNC1=CC(=O)c2ccccc2C1=O)c1ccncc1	37%	37%					
CC(NC1=CC(=O)c2ccccc2C1=O)c1ccccc1 (stereo not given)	26%	23%					
COC1=CC(=O)c2ccccc2C1=O	32%	27%					
O=C1C=C(Nc2ccccc2)C(=O)c2ccccc21	48%	61%					
